One may read the IC50 as the concentration that gives 50% inhibition. A word on the MIC: it is the least concentration at which growth counts as inhibited. The Ki is a measure of affinity in units of concentration, obtained from inhibition or displacement. Read a low Ki as a stronger hold on the target.

Experimental findings from PMC9742164 (ChemMedChem, 2022) are described below.

In brackets after ≈: the same amount, converted by molar mass.

For assay [1], the target named is T1, E. coli DNA gyrase (Escherichia coli, UniProt P0AES6). Kind of assay: Gel-based DNA gyrase supercoiling inhibition assay. It is filed as biochemical. The following applies: for IC50: supercoiling; for Inhibition of E. coli DNA gyrase: polyphenol screen, in words.
The next assay relates to S. aureus ATCC 14775. In words: MIC broth microdilution. The assay is classed as cell-based. (In broth dilution the organism is exposed to a series of concentrations in liquid medium.)
For a further assay, the system named is MRSA ATCC 33591. In words: MIC broth microdilution. It is filed as cell-based, methicillin-resistant Staphylococcus aureus.
The test system of another assay is B. subtilis ATCC 6633. Kind of assay: MIC broth microdilution. The assay is classed as cell-based.
The subject of a further assay is E. coli ATCC 25922. In words: MIC broth microdilution. The assay is classed as cell-based.
Another assay relates to E. coli imp BAS3023. The assay is classed as cell-based. Conditions: E. coli imp BAS3023 (imp4213 permeability mutation).
Assay [2] deals with T1, E. coli DNA gyrase. In words: SDFQ-based DNA gyrase supercoiling inhibition assay. It is filed as biochemical.
The target in assay [3] is T2, E. coli DNA topoisomerase IV (Escherichia coli, UniProt P20083). Kind of assay: Gel-based DNA relaxation assay by topoisomerase IV. The assay is classed as biochemical. Conditions: for IC50: IC50 against E. coli topoisomerase IV, relaxation; for Inhibition of E. coli DNA topoisomerase IV: in words.
In assay [4] the target is T2, E. coli DNA topoisomerase IV. In words: SDFQ-based DNA relaxation assay by topoisomerase IV. It is filed as biochemical.
Assay [5] has the same target. In words: DNA decatenation assay by topoisomerase IV. It is filed as biochemical.
Assay [6] addresses T1, E. coli DNA gyrase. Kind of assay: DNA gyrase ATPase linked assay. It is filed as biochemical. Put shortly: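 Pyruvate kinase/lactate dehydrogenase-coupled NADH assay at 37°C. Buffer: 10 mM Tris-HCl pH 7.5, 0.2 mM EDTA, 1 mM MgCl2, 1 mM DTT, 2% glycerol. Mix: 50 nM gyrase or GyrB, 200 ng relaxed pAB1, 0.8 mM phosphoenolpyruvate, 1.2 U PK, 1.7 U LDH, 0.4 mM NADH. After 5 min preincubation, 2 mM ATP started the reaction, read at A340. Double-reciprocal plot with or without test compound at 500 nM; single-point at 100 μM.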

Assay [7] addresses T2, E. coli DNA topoisomerase IV. In words: Topoisomerase IV ATPase linked assay. The assay is classed as biochemical. The following applies: in words; 100 μM (Figure 4e). A digest of the protocol: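 Topoisomerase IV ATP hydrolysis was coupled to NADH oxidation via pyruvate kinase/lactate dehydrogenase, read at 340 nm, 37°C. Buffer: 10 mM Tris-HCl pH 7.5, 0.2 mM EDTA, 1 mM MgCl2, 1 mM DTT, 2% glycerol. Mix: relaxed pAB1, 0.8 mM phosphoenolpyruvate, 0.4 mM NADH. After 5 min preincubation, 2 mM ATP was added. Test compounds at 100 μM.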

Assay [8] deals with E. coli DNA topoisomerase I (Escherichia coli, UniProt P06612). Kind of assay: DNA relaxation assay by E. coli DNA topoisomerase I. It is filed as biochemical. Conditions: at 100 μM.
For assay [9], the target named is T3, human DNA topoisomerase I (Homo sapiens, UniProt P11387).
T3 sequence (P11387 1-765): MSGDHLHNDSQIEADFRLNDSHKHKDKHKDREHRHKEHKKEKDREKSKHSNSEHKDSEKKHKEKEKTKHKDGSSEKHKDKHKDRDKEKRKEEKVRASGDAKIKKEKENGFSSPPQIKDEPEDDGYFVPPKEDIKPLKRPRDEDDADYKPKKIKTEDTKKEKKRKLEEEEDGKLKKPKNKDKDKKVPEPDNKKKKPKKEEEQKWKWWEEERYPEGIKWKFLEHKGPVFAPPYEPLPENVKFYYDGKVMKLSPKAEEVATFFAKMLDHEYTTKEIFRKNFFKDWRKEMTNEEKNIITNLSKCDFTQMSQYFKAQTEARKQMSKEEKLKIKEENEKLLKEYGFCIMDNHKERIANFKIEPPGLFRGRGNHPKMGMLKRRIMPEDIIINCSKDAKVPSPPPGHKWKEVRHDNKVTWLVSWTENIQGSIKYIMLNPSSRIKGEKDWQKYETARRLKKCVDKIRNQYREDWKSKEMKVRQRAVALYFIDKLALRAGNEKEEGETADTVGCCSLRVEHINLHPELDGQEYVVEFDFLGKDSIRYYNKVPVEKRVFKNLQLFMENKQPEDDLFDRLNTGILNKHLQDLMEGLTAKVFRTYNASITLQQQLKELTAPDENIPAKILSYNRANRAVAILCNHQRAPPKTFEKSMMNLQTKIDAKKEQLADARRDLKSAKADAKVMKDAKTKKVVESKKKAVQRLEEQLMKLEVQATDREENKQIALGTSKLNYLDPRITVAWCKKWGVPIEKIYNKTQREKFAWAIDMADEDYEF
In words: DNA relaxation assay by human DNA topoisomerase I. The assay is classed as biochemical. The following applies: at 100 μM.

The target in assay [10] is human DNA topoisomerase IIα (Homo sapiens, UniProt P11388). In words: DNA relaxation assay by human DNA topoisomerase IIα. It is filed as biochemical. The following applies: at 100 μM.
Assay [11] addresses T1, E. coli DNA gyrase. Kind of assay: DNA gyrase-mediated DNA cleavage assay. The assay is classed as biochemical. The following applies: up to 200 μM digallic acid. Put shortly:
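Plasmid pBR322 (250 ng) and 20 nM E. coli gyrase were incubated in gyrase buffer with test compound (0–200 μM) at 37°C for 15 min. Then 0.2% SDS and 0.1 mg/mL proteinase K were added to trap cleavage complexes, with 30 min more at 37°C. […] Products ran on 1% agarose containing 0.5 μg/mL ethidium bromide.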

[12] abbreviates: Staphylococcus aureus, ATCC14775.
[13] abbreviates: Staphylococcus aureus, ATCC33591|MRSA.
Where [14] appears, read: IC50 against E. coli DNA gyrase, Gel-based.

T2 sequence (P20083 whole entry): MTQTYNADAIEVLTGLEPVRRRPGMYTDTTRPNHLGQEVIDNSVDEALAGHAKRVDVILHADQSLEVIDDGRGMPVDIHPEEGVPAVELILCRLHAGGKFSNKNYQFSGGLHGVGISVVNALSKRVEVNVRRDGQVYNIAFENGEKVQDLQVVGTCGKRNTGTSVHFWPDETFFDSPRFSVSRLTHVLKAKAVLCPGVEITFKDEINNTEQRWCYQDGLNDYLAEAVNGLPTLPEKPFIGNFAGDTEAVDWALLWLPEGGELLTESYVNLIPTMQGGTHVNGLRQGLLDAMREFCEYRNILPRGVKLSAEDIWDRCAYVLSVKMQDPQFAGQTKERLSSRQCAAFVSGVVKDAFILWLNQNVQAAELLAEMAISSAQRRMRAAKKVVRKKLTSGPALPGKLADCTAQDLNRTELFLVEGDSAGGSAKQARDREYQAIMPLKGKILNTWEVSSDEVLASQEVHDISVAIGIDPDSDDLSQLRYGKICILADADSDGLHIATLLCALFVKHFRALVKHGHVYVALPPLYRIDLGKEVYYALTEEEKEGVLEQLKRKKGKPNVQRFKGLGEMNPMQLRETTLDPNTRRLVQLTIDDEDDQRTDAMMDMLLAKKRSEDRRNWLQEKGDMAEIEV
T2 sequence (P0AFI2 whole entry, further chain): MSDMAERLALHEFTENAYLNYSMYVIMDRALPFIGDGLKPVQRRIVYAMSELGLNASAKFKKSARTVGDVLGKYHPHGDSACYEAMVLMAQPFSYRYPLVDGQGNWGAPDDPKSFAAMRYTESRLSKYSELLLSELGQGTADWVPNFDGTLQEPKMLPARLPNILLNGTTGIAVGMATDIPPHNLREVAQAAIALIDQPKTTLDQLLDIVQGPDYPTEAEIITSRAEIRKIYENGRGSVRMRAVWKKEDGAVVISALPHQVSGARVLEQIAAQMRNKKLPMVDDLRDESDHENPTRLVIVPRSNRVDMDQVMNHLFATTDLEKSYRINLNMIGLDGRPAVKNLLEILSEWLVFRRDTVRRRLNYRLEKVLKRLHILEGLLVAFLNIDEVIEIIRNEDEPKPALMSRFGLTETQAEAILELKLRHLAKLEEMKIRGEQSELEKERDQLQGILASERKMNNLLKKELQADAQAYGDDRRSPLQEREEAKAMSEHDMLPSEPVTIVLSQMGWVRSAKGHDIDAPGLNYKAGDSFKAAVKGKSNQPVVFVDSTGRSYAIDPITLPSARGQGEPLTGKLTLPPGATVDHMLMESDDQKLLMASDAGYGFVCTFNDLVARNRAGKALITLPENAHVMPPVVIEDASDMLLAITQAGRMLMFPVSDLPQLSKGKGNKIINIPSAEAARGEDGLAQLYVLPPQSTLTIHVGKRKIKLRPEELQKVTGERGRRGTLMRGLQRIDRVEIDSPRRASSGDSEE
Sequence of human DNA topoisomerase IIα (P11388 whole entry): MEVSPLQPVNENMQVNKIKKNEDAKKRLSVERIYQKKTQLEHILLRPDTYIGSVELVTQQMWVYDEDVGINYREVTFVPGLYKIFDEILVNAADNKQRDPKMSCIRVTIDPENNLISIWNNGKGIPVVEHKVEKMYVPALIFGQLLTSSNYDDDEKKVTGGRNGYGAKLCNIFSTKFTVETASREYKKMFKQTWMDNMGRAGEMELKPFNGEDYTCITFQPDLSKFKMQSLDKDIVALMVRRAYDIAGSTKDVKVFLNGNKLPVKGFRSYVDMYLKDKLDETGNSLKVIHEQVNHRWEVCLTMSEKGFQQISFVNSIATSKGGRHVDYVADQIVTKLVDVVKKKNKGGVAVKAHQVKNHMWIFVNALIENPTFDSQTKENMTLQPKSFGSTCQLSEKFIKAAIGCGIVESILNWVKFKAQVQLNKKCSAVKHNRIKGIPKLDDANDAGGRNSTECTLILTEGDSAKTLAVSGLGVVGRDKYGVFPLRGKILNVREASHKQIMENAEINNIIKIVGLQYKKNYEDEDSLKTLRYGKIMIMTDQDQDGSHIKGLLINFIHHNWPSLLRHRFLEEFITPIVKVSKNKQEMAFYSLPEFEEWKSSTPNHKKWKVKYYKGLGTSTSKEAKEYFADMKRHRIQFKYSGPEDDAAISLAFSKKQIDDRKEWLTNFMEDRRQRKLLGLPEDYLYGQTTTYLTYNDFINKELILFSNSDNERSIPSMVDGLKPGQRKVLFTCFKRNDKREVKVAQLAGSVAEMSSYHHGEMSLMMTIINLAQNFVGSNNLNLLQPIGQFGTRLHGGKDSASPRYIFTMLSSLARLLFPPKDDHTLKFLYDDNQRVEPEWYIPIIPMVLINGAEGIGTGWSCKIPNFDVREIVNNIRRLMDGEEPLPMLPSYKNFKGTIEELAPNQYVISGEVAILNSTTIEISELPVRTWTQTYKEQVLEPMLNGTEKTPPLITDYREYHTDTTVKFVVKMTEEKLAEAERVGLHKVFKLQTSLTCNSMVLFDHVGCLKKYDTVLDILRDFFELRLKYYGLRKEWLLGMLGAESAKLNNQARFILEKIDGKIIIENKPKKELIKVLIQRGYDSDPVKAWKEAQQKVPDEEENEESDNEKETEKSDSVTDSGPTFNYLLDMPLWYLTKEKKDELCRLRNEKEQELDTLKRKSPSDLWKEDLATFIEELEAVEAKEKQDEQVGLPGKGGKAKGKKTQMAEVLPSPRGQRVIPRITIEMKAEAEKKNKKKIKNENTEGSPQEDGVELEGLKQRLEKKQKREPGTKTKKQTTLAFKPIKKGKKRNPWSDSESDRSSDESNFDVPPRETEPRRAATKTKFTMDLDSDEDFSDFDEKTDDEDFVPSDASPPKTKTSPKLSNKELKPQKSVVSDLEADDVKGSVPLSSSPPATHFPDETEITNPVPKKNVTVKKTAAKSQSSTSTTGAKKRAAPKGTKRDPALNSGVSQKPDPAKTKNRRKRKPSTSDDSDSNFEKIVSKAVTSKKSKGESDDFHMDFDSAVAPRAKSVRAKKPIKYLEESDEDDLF
Sequence of E. coli DNA topoisomerase I (P06612 whole entry): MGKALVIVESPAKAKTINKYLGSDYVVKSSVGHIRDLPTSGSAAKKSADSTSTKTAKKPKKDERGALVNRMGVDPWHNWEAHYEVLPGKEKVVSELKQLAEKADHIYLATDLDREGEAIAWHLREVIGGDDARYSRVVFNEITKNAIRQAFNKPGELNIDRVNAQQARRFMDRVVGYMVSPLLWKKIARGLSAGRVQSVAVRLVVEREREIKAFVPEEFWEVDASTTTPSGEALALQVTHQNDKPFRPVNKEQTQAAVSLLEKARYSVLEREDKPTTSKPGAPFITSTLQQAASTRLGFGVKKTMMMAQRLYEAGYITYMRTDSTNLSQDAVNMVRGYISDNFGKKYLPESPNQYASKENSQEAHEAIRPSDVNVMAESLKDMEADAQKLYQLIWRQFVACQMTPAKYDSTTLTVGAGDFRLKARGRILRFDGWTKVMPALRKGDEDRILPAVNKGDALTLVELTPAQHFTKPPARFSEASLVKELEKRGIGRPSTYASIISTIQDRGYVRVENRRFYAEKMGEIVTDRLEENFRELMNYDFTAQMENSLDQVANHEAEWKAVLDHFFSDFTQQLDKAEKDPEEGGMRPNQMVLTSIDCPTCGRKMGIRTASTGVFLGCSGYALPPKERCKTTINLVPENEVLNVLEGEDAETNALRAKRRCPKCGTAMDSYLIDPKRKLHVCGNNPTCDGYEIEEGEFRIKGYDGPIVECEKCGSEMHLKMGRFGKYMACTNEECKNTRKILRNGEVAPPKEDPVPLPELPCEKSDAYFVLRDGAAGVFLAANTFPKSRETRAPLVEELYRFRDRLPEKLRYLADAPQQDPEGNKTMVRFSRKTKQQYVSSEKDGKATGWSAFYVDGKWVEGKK

As for tannic acid, the IC50 at E. coli DNA gyrase [1] (read-out: IC50 against E. coli DNA gyrase, gel (Figure 1)) came to 1 µM.
`O=C(O[C@@H]1Cc2c(O)cc(O)cc2O[C@@H]1c1cc(O)c(O)c(O)c1)c1cc(O)c(O)c(O)c1` [EGCG, epigallocatechin gallate, reference compound]: the “Inhibition of E. coli DNA gyrase” value on E. coli DNA gyrase [1] is given as “strongly inhibit”.
As for `O=C(Oc1ccc(-c2ccccc2)cc1)c1cc(O)c(O)c(O)c1` [Biphenyl gallate, biphenyl gallate], the minimal inhibitory concentration (MIC) in the assay with S. aureus ATCC 14775 (S. aureus ATCC 14775) was 50 µM (≈ 16.1 µg/mL); against MRSA ATCC 33591 (MRSA ATCC 33591), 50 µM (≈ 16.1 µg/mL); with B. subtilis ATCC 6633, 50 to 100 µM; in the assay with E. coli ATCC 25922 (E. coli ATCC 25922), above 200 µM; against E. coli imp BAS3023, 200 µM (≈ 64.5 µg/mL).
For `CO[C@@H]1[C@@H](OC(N)=O)[C@@H](O)[C@H](Oc2ccc3c(O)c(NC(=O)c4ccc(O)c(CC=C(C)C)c4)c(=O)oc3c2C)OC1(C)C` [Novobiocin, novobiocin, reference compound], the MIC with S. aureus ATCC 14775 (setting [12]) is below 6.25 µM; with MRSA ATCC 33591 (setting [13]), below 6.25 µM; in the assay on E. coli ATCC 25922 (Escherichia coli, ATCC25922), 158 µM (≈ 96.5 µg/mL).
In the case of `O=C(/C=C/c1ccc(O)c(O)c1)O[C@@H]1CC(O)(C(=O)O)C[C@@H](OC(=O)/C=C/c2ccc(O)c(O)c2)C1O` (stereo partly drawn) [3,5-dicaffeoylquinic acid, reference compound], at E. coli DNA gyrase [1], the “Inhibition of E. coli DNA gyrase” value is listed as “strongly inhibit”.
Take `CCCCCCCCOC(=O)c1cc(O)c(O)c(O)c1` [Octyl gallate, octyl gallate]: the IC50 on E. coli DNA gyrase [1] (setting [14]) turned out to be 50 µM; against E. coli DNA gyrase [2], 26 µM; in assay [3] (Gel-based), 50 µM; in assay [4], 41.2 µM. The “Inhibition of E. coli DNA topoisomerase IV” value in assay [3] is given as “strongly inhibit”. Further, the minimal inhibitory concentration (MIC) in the assay on S. aureus ATCC 14775 (setting [12]) is 200 µM (≈ 56.5 µg/mL); against MRSA ATCC 33591 (setting [13]), 100 µM (≈ 28.2 µg/mL); in the assay with E. coli ATCC 25922 (Escherichia coli, ATCC25922) it was above 200 µM.
Take `CCCCOC(=O)c1cc(O)c(O)c(O)c1` [Butyl gallate, butyl gallate]: the IC50 (at E. coli DNA gyrase [1] (setting [14]); against E. coli DNA gyrase [2]; in assay [3] (Gel-based); in [4]) was above 100 µM throughout. Also, the minimum inhibitory concentration (MIC) was above 200 µM with S. aureus ATCC 14775 (setting [12]); above 200 µM in the assay with MRSA ATCC 33591 (setting [13]); above 200 µM in the assay with E. coli ATCC 25922 (Escherichia coli, ATCC25922).
With `CCCCCCCCCCCCOC(=O)c1cc(O)c(O)c(O)c1` [Dodecyl gallate, dodecyl gallate], the IC50 amounted to 15 µM at E. coli DNA gyrase [1] (setting [14]), 13.8 µM at E. coli DNA gyrase [2], 50 µM in assay [3] (Gel-based) and 36.9 µM in [4]. The “Inhibition of E. coli DNA topoisomerase IV” value in assay [3] was “strongly inhibit”. The minimum inhibitory concentration (MIC) in the assay on S. aureus ATCC 14775 (setting [12]) is 200 µM (≈ 67.7 µg/mL); in the assay on MRSA ATCC 33591 (setting [13]), 200 µM (≈ 67.7 µg/mL); against E. coli ATCC 25922 (Escherichia coli, ATCC25922), above 200 µM.
For the molecule `O=c1oc2c(O)c(O)cc3c(=O)oc4c(O)c(O)cc1c4c23` [ellagic acid, reference compound], the “Inhibition of E. coli DNA gyrase” value on E. coli DNA gyrase [1] is listed as “strongly inhibit”.
For the molecule `O=C(Oc1ccccc1)c1cc(O)c(O)c(O)c1` [Phenyl gallate, phenyl gallate], the IC50 on E. coli DNA gyrase [1] (read-out: IC50 against E. coli DNA gyrase, Gel-based, gel-based) was above 100 µM; on E. coli DNA gyrase [2] (read-out: IC50 against E. coli DNA gyrase, SDFQ, supercoiling, SDFQ), above 100 µM; in assay [4] (read-out: IC50 against E. coli topoisomerase IV, SDFQ, relaxation, SDFQ), above 100 µM. Moreover, the MIC against S. aureus ATCC 14775 (S. aureus ATCC 14775) is 200 µM (≈ 49.2 µg/mL); against MRSA ATCC 33591 (MRSA ATCC 33591), 200 µM (≈ 49.2 µg/mL); against B. subtilis ATCC 6633, above 200 µM; against E. coli ATCC 25922 (E. coli ATCC 25922), above 200 µM; in the assay on E. coli imp BAS3023, above 200 µM.
`O=C(O)c1cc(O)c(O)c(OC(=O)c2cc(O)c(O)c(O)c2)c1` [Digallic acid, digallic acid]: the half-maximal inhibitory concentration (IC50) against E. coli DNA gyrase [1] (setting [14]) is 2 µM; against E. coli DNA gyrase [1] (IC50 against E. coli DNA gyrase, gel (Figure 1)), around 2 µM; on E. coli DNA gyrase [2], 1.9 µM; in [3] (Gel-based), 8 µM; in assay [3] it was around 8 µM; in assay [4], 7.3 µM. In addition, the IC50 in assay [5] was around 4 µM. Besides, the affinity on E. coli DNA gyrase [6], expressed as Ki, was 0.347 µM. For the same molecule, the “Vmax of gyrase ATPase” value at E. coli DNA gyrase [6] (in the presence of 500 nM of digallic acid, without inhibitor 16.3 ± 2.5 nM/s) came out at 17.8 ± 5.0 nM/s. Further, the “Inhibition of ATPase activities of E. coli DNA gyrase” value at E. coli DNA gyrase [6] (in words, 100 μM (Figure 3d)) is recorded as “greatly inhibit”. Besides, in assay [7], the “Inhibition of ATPase activities of bacterial DNA topoisomerase IV” value was “inhibit”. Further, the “Inhibition of E. coli DNA topoisomerase I” value in assay [8] is “do not inhibit”. Besides, the “Inhibition of human DNA topoisomerase I” value in assay [9] was “do not inhibit”. Further, in [10], the “Inhibition of human DNA topoisomerase IIα” value is on record as “do not inhibit”. In addition, the “Gyrase poisoning (gyrase-mediated DNA cleavage)” value on E. coli DNA gyrase [11] is reported as “not bacterial DNA gyrase poisons”. The minimum inhibitory concentration (MIC) in the assay on S. aureus ATCC 14775 (setting [12]) was 200 µM (≈ 64.4 µg/mL); against MRSA ATCC 33591 (setting [13]), 200 µM (≈ 64.4 µg/mL); with E. coli ATCC 25922 (Escherichia coli, ATCC25922), above 200 µM.
With `O=C(O)c1cc(O)c(O)c(O)c1` [Gallic acid, gallic acid], the IC50 (against E. coli DNA gyrase [1] (setting [14]); in assay [3] (Gel-based)) was above 500 µM in each case.
